Laboratory results reported in PMC3966939 (Stroke; a journal of cerebral circulation, 2014).

Columns and labels:
TGF-β1 = assay: Immunohistochemistry: TGF-β1 immunoreactive vessels; format: in vivo, rat; conditions: treatment 4h after MCAO, 24h; compared to the saline treatment
How it was run: (§1)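 Embolic-MCAO male Wistar rats were treated 4 h after stroke onset with one of three regimens: IV tPA (10 mg/kg) alone, tPA plus peptide (0.8 mg/kg/day, IA then SC pump), or saline (n=4–6). Rats were killed 24 h after treatment began. Frozen 8 μm coronal sections (bregma −0.4 to −1.4 mm) were immunostained, and immunoreactive vessels in ischemic brain were counted. One-way ANOVA with Hochberg adjustment was used.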

[1] = test system: rat model of embolic middle cerebral artery occlusion (MCAO); assay: Incidence of gross hemorrhage on H&E stained coronal sections; format: in vivo; conditions: treatment started 4h after MCAO; H&E sections 7 days after MCAO
How it was run: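 In embolic-MCAO male Wistar rats, treatment began 1 or 4 h after occlusion. The peptide was given at 0.8 mg/kg/day (IA for 2 h, then SC pump for 3 days), with or without IV tPA 10 mg/kg at 4 h. Rats were killed at day 7. Seven H&E coronal sections per animal were scored for blood visible to the unaided eye, expressed as group percentage. Fisher exact test was applied.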

PAI-1 = assay: Immunohistochemistry: PAI-1 immunoreactive vessels; format: in vivo, rat; conditions: treatment 4h after MCAO, 24h; double immunostaining
How it was run: as §1

NF-κB (p65) = assay: Immunohistochemistry: p65 immunoreactive vessels; format: in vivo, rat; conditions: treatment 4h after MCAO, 24h; ipsilateral hemisphere
How it was run: as §1

[2] = test system: rat model of embolic middle cerebral artery occlusion (MCAO); assay: MRI measurement of ischemic lesion; format: in vivo; conditions: treatment started 4h after MCAO; MRI at 1, 72 and 144 h after MCAO; n=10/group
How it was run: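 Rats received IV tPA (10 mg/kg) alone or tPA plus peptide, starting 4 h after embolic MCAO. Imaging was done on a 7 T scanner with T2-weighted and diffusion-weighted images at 1, 72 and 144 h. Ischemic area was taken from the T2 map using a threshold of two SD above the contralateral hemisphere. Groups were compared by one-way ANOVA.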

p-Smad2/3 = assay: Immunohistochemistry: p-Smads2/3 immunoreactive vessels; format: in vivo, rat; conditions: treatment 4h after MCAO, 24h; compared to the saline treatment
How it was run: as §1

tissue plasminogen activator [tPA]
density of TGF-β1 immunoreactive vessels (TGF-β1): failed to reduce the densities | incidence of gross hemorrhage [1]: 38% | PAI-1 immunoreactive vessel density (PAI-1): further increased | p65 immunoreactive vessels (NF-κB (p65)): augmented | ischemic lesion by MRI (T2) [2]: increased over 144h | density of p-Smads2/3 immunoreactive vessels (p-Smad2/3): failed to reduce the densities
